Reference: ChEMBL document CHEMBL4715734, “Discovery of the Potent and Selective M1 PAM-Agonist N-[(3R,4S)-3-Hydroxytetrahydro-2H-pyran-4-yl]-5-methyl-4-[4-(1,3-thiazol-4-yl)benzyl]pyridine-2-carboxamide (PF-06767832): Evaluation of Efficacy and Cholinergic Side Effects” (J Med Chem, 2016)
Converted amounts (≈) assume the structure as drawn. The source made the active and inactive calls. The calls are words filed in the database; no cut-off is given here.

What was measured:
[1] = fCmax in dog at 1 mg/kg, po measured after 4 hrs using spray-dried dispersion formulation; assay type: ADME, organism-based, Canis lupus familiaris; settings: in vivo
How it was run: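 Dogs from the crossover cardiovascular telemetry study (N=4), dosed orally at 0.3, 1 and 3 mg/kg; unbound Cmax extrapolated from 4 h post-dose in-life plasma samples.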

Rattus norvegicus = assay: Reversal of amphetamine-induced prepulse inhibition in Sprague-Dawley rat at 1 mg/kg, sc administered 30 min before testing followed by administration of amphetamine 15 mins prior to testing; assay type: functional, organism-based
How it was run: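 In rats with amphetamine-disrupted prepulse inhibition, the compound was dosed sc as a suspension in 0.5% methylcellulose in water. Startle reflex and PPI alone were also assessed, and the analysis used the collapsed data set. Plasma and brain levels were taken from randomly chosen animals (N=2/dose) at the end of the study (1.67 h).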

[2] = molecular target: T1, Muscarinic acetylcholine receptor M4 (Homo sapiens, UniProt P08173); assay: Positive allosteric modulation of human recombinant muscarinic M4 receptor stably expressed in HEK cells assessed as increase in ACh-induced cAMP accumulation up to 10 uM measured after 10 mins by GloSensor cAMP Assay; assay type: cell-based
T1 sequence (P08173 whole entry): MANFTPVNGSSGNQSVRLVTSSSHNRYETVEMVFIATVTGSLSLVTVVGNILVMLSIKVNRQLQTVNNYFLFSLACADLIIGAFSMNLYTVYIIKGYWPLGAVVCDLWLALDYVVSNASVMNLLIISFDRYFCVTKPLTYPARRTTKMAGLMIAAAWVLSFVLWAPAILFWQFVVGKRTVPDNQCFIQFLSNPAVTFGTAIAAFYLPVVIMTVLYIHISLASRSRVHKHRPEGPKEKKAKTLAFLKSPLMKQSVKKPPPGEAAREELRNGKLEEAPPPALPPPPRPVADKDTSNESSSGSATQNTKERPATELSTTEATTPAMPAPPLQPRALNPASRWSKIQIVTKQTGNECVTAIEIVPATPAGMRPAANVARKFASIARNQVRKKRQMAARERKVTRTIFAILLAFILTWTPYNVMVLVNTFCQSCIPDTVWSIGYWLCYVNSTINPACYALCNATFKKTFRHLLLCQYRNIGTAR

[3] = molecular target: T2, Muscarinic acetylcholine receptor M1 (Homo sapiens) (UniProt P11229); assay: Binding affinity to muscarinic M1 receptor (unknown origin) assessed as recruitment of beta-arrestin by measuring binding constant by Path Hunter assay; assay type: cell-based; settings: CHO, filed as positive allosteric modulator
T2 sequence (whole entry): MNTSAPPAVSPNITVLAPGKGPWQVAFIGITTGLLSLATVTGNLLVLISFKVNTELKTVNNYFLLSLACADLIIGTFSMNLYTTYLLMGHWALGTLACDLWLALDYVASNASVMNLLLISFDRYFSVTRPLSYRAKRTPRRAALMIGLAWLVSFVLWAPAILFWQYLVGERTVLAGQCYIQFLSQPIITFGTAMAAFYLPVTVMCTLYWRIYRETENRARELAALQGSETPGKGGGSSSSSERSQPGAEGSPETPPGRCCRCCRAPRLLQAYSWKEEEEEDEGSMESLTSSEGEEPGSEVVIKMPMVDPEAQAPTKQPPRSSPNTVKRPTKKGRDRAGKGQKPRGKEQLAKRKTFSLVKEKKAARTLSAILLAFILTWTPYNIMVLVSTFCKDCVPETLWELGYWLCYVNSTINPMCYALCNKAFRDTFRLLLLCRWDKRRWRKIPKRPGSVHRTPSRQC

[4] = fAUC (0 to 24 hrs) in dog at 5 mg/kg, po using spray-dried dispersion formulation; assay type: ADME, organism-based, Canis lupus familiaris; settings: in vivo
[5] = molecular target: T3, Muscarinic acetylcholine receptor M2 (Homo sapiens, UniProt P08172); assay: Agonist activity at human recombinant muscarinic M2 receptor stably expressed in HEK cells assessed as increase in cAMP accumulation up to 10 uM measured after 10 mins by GloSensor cAMP Assay; assay type: cell-based
T3 sequence (P08172 whole entry): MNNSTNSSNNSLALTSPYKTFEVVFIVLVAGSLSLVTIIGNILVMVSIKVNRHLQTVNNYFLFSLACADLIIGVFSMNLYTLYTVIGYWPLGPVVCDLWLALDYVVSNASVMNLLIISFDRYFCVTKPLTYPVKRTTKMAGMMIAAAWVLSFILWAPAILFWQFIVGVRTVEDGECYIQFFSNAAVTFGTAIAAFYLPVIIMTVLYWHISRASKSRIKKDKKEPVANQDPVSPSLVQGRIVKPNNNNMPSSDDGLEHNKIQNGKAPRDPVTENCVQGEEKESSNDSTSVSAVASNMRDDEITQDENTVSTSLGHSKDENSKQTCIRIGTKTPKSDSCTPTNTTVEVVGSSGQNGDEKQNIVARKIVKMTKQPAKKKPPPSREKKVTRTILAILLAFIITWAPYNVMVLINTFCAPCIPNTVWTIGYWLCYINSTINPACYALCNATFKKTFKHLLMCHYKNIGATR

[6] = Fraction unbound in Wistar Han rat plasma; assay type: ADME
[7] = molecular target: T4, Muscarinic acetylcholine receptor M1 (Homo sapiens, UniProt P11229); assay: Positive allosteric modulation of muscarinic M1 receptor (unknown origin) assessed as increase in Ach-induced recruitment of beta-arrestin by Path Hunter assay; assay type: cell-based, CHO
T4 sequence (P11229 whole entry): T2 sequence (whole entry)

[8] = Unbound brain concentration in scopolamine-induced Wistar rat model at 0.32 mg/kg, po measured after 1 hr; assay type: ADME, organism-based; settings: in vivo
[9] = Toxicity in dog assessed as induction of mucoid feces at 15 mg/kg, po using spray-dried dispersion formulation; assay type: organism-based, Canis lupus familiaris; settings: in vivo
[10] = Unbound plasma concentration in amphetamine-induced C57BL/6J mouse model of hyperlocomotion at 0.32 mg/kg, sc measured after 1 hr; assay type: ADME, organism-based; settings: in vivo
How it was run: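 Satellite PK animals from the mouse aLMA study, N=2/dose. Dosed subcutaneously with a solution in 5/15/80 DMSO/Solutol/water. Plasma and brain were sampled at T = 1 h.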

[11] = Unbound plasma concentration in scopolamine-induced Wistar rat model at 0.1 mg/kg, po measured after 1 hr; assay type: ADME, organism-based; settings: in vivo
[12] = Clearance in rat at 1 mg/kg, iv administered as single bolus dose; assay type: ADME, organism-based; settings: in vivo
[13] = Thermodynamic solubility of compound at pH 6.5; assay type: physicochemical; settings: buffer, read-out: Therm_solubility
[14] = molecular target: T2, Muscarinic acetylcholine receptor M1 (Homo sapiens); assay: Binding affinity to human muscarinic M1 receptor stably expressed in CHO cells assessed as increase in intracellular calcium level by measuring binding constant measured after 10 mins by Fluo-8AM dye based FLIPR TETRA method; assay type: cell-based; settings: filed as positive allosteric modulator
[15] = Toxicity in male Beagle dog assessed as increase in maximum systolic left ventricular pressure at 3 mg/kg, po observed up to 9 hrs post last dose by telemetry; assay type: organism-based, Canis lupus familiaris; settings: in vivo
How it was run: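 Crossover telemetry study in dogs at three oral doses (0.3, 1 and 3 mg/kg), N=4. Endpoints were blood pressure, maximum systolic left ventricular pressure, LV +dP/dt max, activity, heart rate, and RR, QT and QTc intervals, followed up to 9 h post dose.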

[16] = molecular target: T1, Muscarinic acetylcholine receptor M4; assay: Agonist activity at human recombinant muscarinic M4 receptor stably expressed in HEK cells assessed as increase in cAMP accumulation up to 10 uM measured after 10 mins by GloSensor cAMP Assay; assay type: cell-based
[17] = molecular target: T2, Muscarinic acetylcholine receptor M1 (Homo sapiens); assay: Positive allosteric modulation of human muscarinic M1 receptor expressed in CHO cells assessed as increase in ACh-induced displacement of [3H]-NMS from M1 receptor at 10 uM by scintillation counting method relative to Ach alone; assay type: cell-based; settings: filed as positive allosteric modulator

Cc1cnc(C(=O)N[C@H]2CCOC[C@@H]2O)cc1Cc1ccc(-c2cscn2)cc1
fCmax [1]: 169 nM
Activity (Rattus norvegicus): Active
Activity [2]: Not Active
Kb [3]: 5 µM
fAUC [4]: 5.861 µM·h
Activity [5]: Not Active
Fu [6]: 4.3%
EC50 [7]: 0.365 µM
Drug uptake(free) [8]: 1.3 nM
Activity [9]: Toxic
Cp(f) [10]: 23.4 nM
Cp(f) [11]: 0.9 nM
clearance [12]: 3.29 mL/min/kg
solubility thermodynamic [13]: 2.7 µg/mL (≈ 6.59 µM)
Kb [14]: 5 µM
Activity [15]: Toxic
Activity [16]: Not Active
fold change (FC) [17]: 339
